Results as given in ChEMBL document CHEMBL1255277, “Acinetobacter radioresistens as a silent source of carbapenem resistance for Acinetobacter spp” (2008).
Values after ≈ are worked out from the molar mass of the structure shown. Active and inactive are the calls of the source. No cut-off for these calls is given here.

Key:
Acinetobacter baumannii = test: Activity of beta lactamase OXA23 in Acinetobacter baumannii Ab13 assessed as compound hydrolysis rate per mg of protein by spectrophotometry
Procedure, shortened: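 Crude culture extract (enzyme source) of the strain; hydrolysis followed by UV spectrophotometry with 100 μM benzylpenicillin or imipenem as substrate; rate expressed as U/mg of protein.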

Escherichia coli [1] = test: Antimicrobial activity against Escherichia coli TOP10 harboring Beta-lactamase OXA-103 by Etest; type: functional
Procedure, shortened: (§1)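 MIC read by Etest on Mueller-Hinton agar at 37°C. Test strains were E. coli TOP10 and TOP10 recombinants carrying cloned OXA-23-like oxacillinase genes. Recombinant clones had been selected on kanamycin (30 μg/ml) plus amoxicillin (30 μg/ml), and cloned inserts were confirmed by double-strand sequencing.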

Escherichia coli [2] = test: Antimicrobial activity against Escherichia coli TOP10 by Etest; type: functional; procedure, shortened: as §1
Escherichia coli [3] = test: Antimicrobial activity against Escherichia coli TOP10 harboring Beta-lactamase OXA-23 by Etest; type: functional; procedure, shortened: as §1
Escherichia coli [4] = test: Antimicrobial activity against Escherichia coli TOP10 harboring Beta-lactamase OXA-102 by Etest; type: functional; procedure, shortened: as §1
Escherichia coli [5] = test: Antimicrobial activity against Escherichia coli TOP10 harboring Beta-lactamase OXA-105 by Etest; type: functional; procedure, shortened: as §1
[6] = test system: Acinetobacter radioresistens; test: Antimicrobial activity against Acinetobacter radioresistens isolates by Etest; type: functional
Procedure, shortened: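 MICs determined by Etest on Mueller-Hinton agar at 37°C; strains previously grown overnight at 37°C on Mueller-Hinton agar plates.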

SMILES | Activity (Acinetobacter baumannii) | MIC (Escherichia coli [1]) | MIC (Escherichia coli [2]) | MIC (Escherichia coli [3]) | MIC (Escherichia coli [4]) | MIC (Escherichia coli [5]) | growth inhibition (GI) [6]
CC1(C)S[C@@H]2[C@H](NC(=O)Cc3ccccc3)C(=O)N2[C@H]1C(=O)O | 5 U |  |  |  |  |  | 
C[C@@H](O)[C@H]1C(=O)N2C(C(=O)O)=C(S[C@@H]3CN[C@H](C(=O)Nc4cccc(C(=O)O)c4)C3)[C@H](C)[C@H]12 [ERTAPENEM] |  | 0.125 µg/mL (≈ 0.263 µM) | 0.004 µg/mL (≈ 0.00841 µM) | 0.012 µg/mL (≈ 0.0252 µM) | 0.125 µg/mL (≈ 0.263 µM) | 0.125 µg/mL (≈ 0.263 µM) | Active
C[C@@H](O)[C@H]1C(=O)N2C(C(=O)O)=C(SCCNC=N)C[C@H]12 [IMIPENEM ANHYDROUS] | 0.2 U | 1 µg/mL (≈ 3.34 µM) | 0.125 µg/mL (≈ 0.418 µM) | 1 µg/mL (≈ 3.34 µM) | 1 µg/mL (≈ 3.34 µM) | 1 µg/mL (≈ 3.34 µM) | Active
C[C@@H](O)[C@H]1C(=O)N2C(C(=O)O)=C(S[C@@H]3CN[C@H](C(=O)N(C)C)C3)[C@H](C)[C@H]12 [MEROPENEM] |  | 0.094 µg/mL (≈ 0.245 µM) | 0.047 µg/mL (≈ 0.123 µM) | 0.047 µg/mL (≈ 0.123 µM) | 0.094 µg/mL (≈ 0.245 µM) | 0.094 µg/mL (≈ 0.245 µM) | Active
